Measurements reported in ChEMBL document CHEMBL2169772, “Discovery of (2S)-1-[4-(2-{6-amino-8-[(6-bromo-1,3-benzodioxol-5-yl)sulfanyl]-9H-purin-9-yl}ethyl)piperidin-1-yl]-2-hydroxypropan-1-one (MPC-3100), a purine-based Hsp90 inhibitor” (J Med Chem, 2012).

Tests used:
[1] = Volume of distribution in Swiss nude mouse at 2.5 mg/kg, iv by LC-ESI-MS/MS method; format: ADME, organism-based; parameters: dose 2.5 mg/kg, route intravenous; settings: in vivo
Method in brief: (§1)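 Intravenous dose in mice, vehicle DMA/PEG300/EtOH/H2O 3/40/12/45. Sampling at 5, 15, 30, 60, 120, 240, 480 and 720 min, three or five animals per time point. Cardiac-puncture EDTA plasma. Acetonitrile protein precipitation with internal standard, then LC-ESI-MS/MS (10–10 000 ng/mL curve). Parameters by noncompartmental fit.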

[2] = AUC in Swiss nude mouse at 10 mg/kg, po by LC-ESI-MS/MS method; format: ADME, organism-based; parameters: dose 10 mg/kg, route oral; settings: plasma
Method in brief: (§2)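 Mice dosed by oral gavage, vehicle DMA/PEG300/EtOH/H2O (3/40/12/45, v/v/v/v). Blood drawn by cardiac puncture into EDTA plasma. Three or five animals per time point. Plasma precipitated with acetonitrile plus internal standard. Quantified by LC-ESI-MS/MS against a 10–10 000 ng/mL standard curve with QC samples. Noncompartmental analysis.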

[3] = Metabolic stability in human liver microsomes assessed as percent of residual drug in presence of NADPH incubated for 40 mins by LC-ESI-MS/MS method; format: ADME, Microsome; settings: liver microsomes, read-out: Stability
Method in brief: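 Test article incubated in duplicate with human liver microsomes (0.5 mg/mL protein) in 100 mM potassium phosphate pH 7.4. Started with 1 mM NADPH. Stopped with acetonitrile at 0, 10, 20 and 40 min. LC-MS/MS peak area at 40 min reported as percent of 0 min. No-NADPH control incubated for 40 min.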

[4] = Tmax in Swiss nude mouse at 10 mg/kg, po by LC-ESI-MS/MS method; format: ADME, organism-based; parameters: dose 10 mg/kg, route oral; settings: in vivo; method in brief: as §2
[5] = Cmax in Swiss nude mouse at 100 mg/kg, po by LC-ESI-MS/MS method; format: ADME, organism-based; parameters: dose 100 mg/kg, route oral; settings: in vivo
Method in brief: (§3)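 Single oral gavage in mice, vehicle 40% Captisol in phosphate buffer. EDTA plasma from cardiac puncture. Acetonitrile precipitation with internal standard, then LC-ESI-MS/MS quantitation against a 10–10 000 ng/mL standard curve. Cmax and AUC by noncompartmental analysis.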

[6] = Oral bioavailability in Swiss nude mouse at 100 mg/kg administered using captisol and phosphate buffer system formulation by LC-ESI-MS/MS method; settings: in vivo
[7] = AUC in Swiss nude mouse at 100 mg/kg, po by LC-ESI-MS/MS method; format: ADME, organism-based; parameters: dose 100 mg/kg, route oral; settings: plasma; method in brief: as §3
[8] = Cmax in Swiss nude mouse at 10 mg/kg, po by LC-ESI-MS/MS method; format: ADME, organism-based; parameters: dose 10 mg/kg, route oral; settings: in vivo; method in brief: as §2
Mus musculus [9] = assay: Inhibition of HSP90 in mouse liver assessed as induction of HSP70 mRNA expression at 100 mg/kg, po after 6 hrs relative to control; format: functional
[10] = Half life in Swiss nude mouse at 2.5 mg/kg, iv by LC-ESI-MS/MS method; format: ADME, organism-based; parameters: dose 2.5 mg/kg, route intravenous; settings: in vivo; method in brief: as §1
[11] = Cytotoxicity against human NCI-ADR-RES cells overexpressing P-gp 1 assessed as inhibition of tumor growth incubated for 72 hrs by luminometry; format: functional, cell-based
Method in brief: (§4)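 Cells seeded at 5000 per well in DMEM with 10% serum and left overnight. Compound added from DMSO dilutions (0.4% DMSO final) for 72 h. After 5 min at room temperature, ATPLite two-step lysis and substrate added, 5 min incubation, then luminescence read. Values are the mean of at least two experiments.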

[12] = AUC in Swiss nude mouse at 2.5 mg/kg, iv by LC-ESI-MS/MS method; format: ADME, organism-based; parameters: dose 2.5 mg/kg, route intravenous; settings: plasma; method in brief: as §1
Heat shock protein HSP90 [13] = molecular target: T1, Heat shock protein HSP90 (Homo sapiens, UniProt P07900+P08238); assay: Inhibition of human HSP90 using BODIPY labelled geldanamycin as substrate by fluorescence polarization assay; format: protein assay
Heat shock protein HSP90 [14] = molecular target: T1, Heat shock protein HSP90; assay: Inhibition of human HSP90 in HCT116 cells expressing Her2 gene assessed as degradation of Her2 after 4 hrs by luciferase reporter gene assay; format: cell-based; settings: hct-116
Method in brief: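 HCT116 cells stably transfected with Her2 kinase domain (aa 641–975) fused to firefly luciferase. Seeded at 10 000 per well in DMEM with 10% serum and left overnight. Compound added from DMSO (0.4% final) for 4 h. Steady-Glo added at room temperature for 5 min, then luminescence read.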

Mus musculus [15] = assay: Hepatic clearance in Swiss nude mouse at 2.5 mg/kg, iv by LC-ESI-MS/MS method; format: ADME, organism-based, Liver; parameters: dose 2.5 mg/kg, route intravenous; settings: in vivo; method in brief: as §1
[16] = Oral bioavailability in Swiss nude mouse at 10 mg/kg by LC-ESI-MS/MS method; format: ADME, organism-based; settings: in vivo; method in brief: as §2
HCT-116 = assay: Cytotoxicity against human HCT116 cells assessed as inhibition of tumor growth incubated for 72 hrs by luminometry; format: functional, cell-based; settings: HCT-116, 72 h; method in brief: as §4
[17] = Lipophilicity, log P of the compound; format: physicochemical; settings: octanol/water

Row | Vd [1] | AUC [2] | remaining at 40 min [3] | Tmax [4] | Cmax [5] | bioavailability [6] | AUC [7] | Cmax [8] | half-life [10] | AUC [12] | IC50 (Heat shock protein HSP90 [13]) | IC50 (Heat shock protein HSP90 [14]) | CLH (Mus musculus [15]) | bioavailability [16] | logP [17] | SMILES | fold change (FC) (Mus musculus [9]) | IC50 [11] | IC50 (HCT-116)
1 | 5.93 L/kg | 702 ng·h/mL | 45% | 15 min | 7530 ng/mL | > 50% | 18200 ng·h/mL | 55 ng/mL | 51 min | 517 ng·h/mL | 90 nM | 40 nM | 80.55 mL/min/kg | 34% |  | Nc1ncnc2c1nc(Sc1cc3c(cc1Br)OCCO3)n2CCC1CCN(C(=O)CO)CC1 | 1.7 | 10000 nM | 820 nM
2 | 1.35 L/kg | 1960 ng·h/mL | 35% | 60 min | 9300 ng/mL | > 50% | 32600 ng·h/mL | 1180 ng/mL | 36 min | 1530 ng·h/mL | 110 nM | 69 nM | 27.32 mL/min/kg | 32% |  | C[C@@H](O)C(=O)N1CCC(CCn2c(Sc3cc4c(cc3Br)OCCO4)nc3c(N)ncnc32)CC1 | 3.8 | 9800 nM | 920 nM
3 |  |  | 51% |  |  |  |  |  |  |  | 900 nM | 660 nM |  |  |  | Nc1ncnc2c1nc(Sc1cc3ccoc3cc1Br)n2CCC1CCN(C=O)CC1 |  | 7900 nM | 4400 nM
4 |  |  | 78% |  |  |  |  |  |  |  | 470 nM | 950 nM |  |  |  | Nc1ncnc2c1nc(Sc1cc3c(cc1Br)OCO3)n2CCC1CCNCC1 |  | > 100000 nM | 4600 nM
5 | 3 L/kg | 1320 ng·h/mL | 54% | 15 min | 7780 ng/mL | > 50% | 25100 ng·h/mL | 588 ng/mL | 30 min | 574 ng·h/mL | 110 nM | 60 nM | 72.65 mL/min/kg | 57% |  | Nc1ncnc2c1nc(Sc1cc3c(cc1Br)OCO3)n2CCC1CCN(C(=O)CO)CC1 | 18 | 2000 nM | 380 nM
6 | 1.32 L/kg | 2410 ng·h/mL | 58% | 15 min | 8400 ng/mL | > 50% | 50300 ng·h/mL | 1430 ng/mL | 36 min | 1650 ng·h/mL | 110 nM | 90 nM | 25.22 mL/min/kg | 37% |  | C[C@@H](O)C(=O)N1CCC(CCn2c(Sc3cc4c(cc3Br)OCO4)nc3c(N)ncnc32)CC1 | 24 | 3300 nM | 640 nM
7 |  |  | 1% |  |  |  |  |  |  |  | 110 nM | 110 nM |  |  |  | Nc1ncnc2c1nc(Sc1cc3c(cc1Br)OCO3)n2CCC1CCN(C(=O)C2CC2)CC1 |  | 930 nM | 650 nM
8 |  |  | 32% |  |  |  |  |  |  |  | 650 nM | 540 nM |  |  |  | C[C@H](O)C(=O)N1CCC(CCn2c(Sc3cc4c(cc3Cl)OCO4)nc3c(N)ncnc32)CC1 |  | 20000 nM | 2700 nM
9 |  |  | 0% |  |  |  |  |  |  |  | 45 nM | 31 nM |  |  |  | Cn1nnnc1N1CCC(CCn2c(Sc3cc4c(cc3Br)OCO4)nc3c(N)ncnc32)CC1 |  | 130 nM | 62 nM
10 | 1.07 L/kg | 1190 ng·h/mL | 45% | 30 min | 11600 ng/mL | > 50% | 40400 ng·h/mL | 564 ng/mL | 25.8 min | 1460 ng·h/mL | 150 nM | 74 nM | 28.53 mL/min/kg | 20% |  | C[C@H](O)C(=O)N1CCC(CCn2c(Sc3cc4c(cc3Br)OCCO4)nc3c(N)ncnc32)CC1 | 3.2 | 6500 nM | 470 nM
11 |  |  | 5% |  |  |  |  |  |  |  | 400 nM | 280 nM |  |  |  | Nc1ncnc2c1nc(Sc1cc3c(cc1Br)OCC3)n2CCC1CCN(C=O)CC1 |  | 86000 nM | 1200 nM
12 |  |  | 44% |  |  |  |  |  |  |  | 68 nM | 110 nM |  |  |  | CC(C)C[C@H](N)C(=O)N1CCC(CCn2c(Sc3cc4c(cc3Br)OCO4)nc3c(N)ncnc32)CC1 |  | 34000 nM | 890 nM
13 |  |  | 38% |  |  |  |  |  |  |  | 60 nM | 190 nM |  |  |  | Nc1ncnc2c1nc(Sc1cc3c(cc1Br)OCO3)n2CCC1CCN(C(=O)[C@@H]2CCCN2)CC1 |  | 89000 nM | 830 nM
14 |  |  | 10% |  |  |  |  |  |  |  | 110 nM | 100 nM |  |  |  | C#CCN1CCC(CCn2c(Sc3cc4c(cc3Br)OCO4)nc3c(N)ncnc32)CC1 |  | 700 nM | 740 nM
15 |  |  | 17% |  |  |  |  |  |  |  | 60 nM | 90 nM |  |  |  | CC(=O)N1CCC(CCn2c(Sc3cc4c(cc3Br)OCO4)nc3c(N)ncnc32)CC1 |  | 3000 nM | 730 nM
16 |  |  | 30% |  |  |  |  |  |  |  | 60 nM | 60 nM |  |  |  | Nc1ncnc2c1nc(Sc1cc3c(cc1Br)C(=O)CC3)n2CCC1CCN(C=O)CC1 |  | 100000 nM | 270 nM
17 |  |  | 31% |  |  |  |  |  |  |  | 210 nM | 92 nM |  |  |  | Nc1ncnc2c1nc(Sc1cc3c(cc1Cl)OCO3)n2CCC1CCN(C=O)CC1 |  | 7600 nM | 1400 nM
18 |  |  | 69% |  |  |  |  |  |  |  | 110 nM | 200 nM |  |  |  | C[C@H](N)C(=O)N1CCC(CCn2c(Sc3cc4c(cc3Br)OCO4)nc3c(N)ncnc32)CC1 |  | 100000 nM | 1200 nM
19 |  |  | 0% |  |  |  |  |  |  |  | > 5000 nM |  |  |  | 4.82 | Nc1ncnc2c1nc(Sc1cc3c(cc1Br)OC(F)(F)O3)n2CCC1CCN(C=O)CC1 |  |  | 
20 | 1.05 L/kg | 1180 ng·h/mL | 42% | 60 min | 8540 ng/mL | > 50% | 38000 ng·h/mL | 312 ng/mL | 16.8 min | 967 ng·h/mL | 60 nM | 49 nM | 43.08 mL/min/kg | 30% |  | Nc1ncnc2c1nc(Sc1cc3c(cc1Br)OCCO3)n2CCC1CCN(C=O)CC1 | 2.3 | 2100 nM | 670 nM
21 | 1.06 L/kg | 4610 ng·h/mL | 53% | 30 min |  |  |  | 2230 ng/mL | 18 min | 880 ng·h/mL | 59 nM | 48 nM | 47.35 mL/min/kg | 131% |  | Nc1ncnc2c1nc(Sc1cc3occc3cc1Br)n2CCC1CCN(C=O)CC1 |  | 1100 nM | 260 nM
22 |  |  | 0% |  |  |  |  |  |  |  | 250 nM | 250 nM |  |  |  | Nc1ncnc2c1nc(Sc1cc3c(cc1Br)OCO3)n2CCC1CCN(C(=O)C2CCCC2)CC1 |  | 370 nM | 1300 nM
